Screening results (PubChem)
Most compounds without a hit are left out; they make up all but 2.1% or so of the library.
Xi reactivation – activators of inactive X chromosome reactivation, primary screen, imaging, XiGFP fibroblasts, GFP high-content imaging, set 2. 360,000 tested, 0.055% active. activation, % at 7.58 µM. AID 743238, 2013. XiGFP mouse fibroblasts, % GFP-positive cells imaging, 3 d; cells co-treated with 5-aza-dC sensitizer; scaled so ellipticine positive control = 100%;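 active = mean normalized replicate activation at least 10% and every replicate at or above 10%; inconclusive = only one of the two criteria met; inactive = mean below 10% and not all replicates reach 10%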
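Assay system: SV40-immortalized XiGFP fibroblast cells, line 68-5-11; buffer or medium: DMEM plus 5-aza-dC sensitizer; compound: one concentration, pinned; timing: compounds 3 days, fix/stain 15 min at room temperature; benchmarks: positive control ellipticine, 6 µM final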
PGC1a acetyl inh – inhibitors of PGC1a acetylation signal, primary screen, cell-based, U2OS, AlphaScreen, inhibitor mode | AlphaScreen anti-acetyl-lysine; with virally co-expressed GCN5 acetyltransferase | 350,000 tested, 0.17% active | inhibition, % at 15.6 µM;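 active = every replicate shows inhibition of at least 40%; inconclusive = mean inhibition at least 40% but some replicate below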
GSIS activator – GLuc luminescence reporter in INS-1E cells, primary screen for activators of glucose-dependent secretion of insulin; 370,000 tested, 0.61% active; AID 743287, 2014; activation, % at 16.6 µM; INS-1E GLuc reporter insulin secretion, 2-3 h;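 active = lowest replicate activation of at least 40%, so every replicate reaches that level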
EWS-Fli inh – EWS/Fli-driven NR0B1 reporter inhibitors, primary screen, A673 cells, NR0B1 luciferase, luminescence, MLPCN library | viability-normalised | inhibition, % at 12.6 µM | 350,000 tested, 0.67% active | AID 651661, 2012;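 active = mean inhibition of at least 50% after viability correction, with every replicate also passing that limit; inconclusive = mean reaches 50% but only one of two replicates passes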;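 also: firefly luciferase signal divided by Alamar Blue viability fluorescence both relative to DMSO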
AF4-AF9 inh – inhibitors of AF4 peptide binding to AF9, primary screen, biochemical, AlphaScreen, biotin-AF4 peptide, FLAG-AF9, single point | Protein AF-9 (Homo sapiens), P42568 | inhibition, % at 10 µM | 350,000 tested, 0.47% active | AID 651704, 2012;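 active = every replicate reaching a set inhibition limit, whatever the replicate mean, cut at about 25% in these data; inconclusive = mean inhibition reaches that limit but some replicates miss it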
Target sequence (P42568 whole entry, looked up): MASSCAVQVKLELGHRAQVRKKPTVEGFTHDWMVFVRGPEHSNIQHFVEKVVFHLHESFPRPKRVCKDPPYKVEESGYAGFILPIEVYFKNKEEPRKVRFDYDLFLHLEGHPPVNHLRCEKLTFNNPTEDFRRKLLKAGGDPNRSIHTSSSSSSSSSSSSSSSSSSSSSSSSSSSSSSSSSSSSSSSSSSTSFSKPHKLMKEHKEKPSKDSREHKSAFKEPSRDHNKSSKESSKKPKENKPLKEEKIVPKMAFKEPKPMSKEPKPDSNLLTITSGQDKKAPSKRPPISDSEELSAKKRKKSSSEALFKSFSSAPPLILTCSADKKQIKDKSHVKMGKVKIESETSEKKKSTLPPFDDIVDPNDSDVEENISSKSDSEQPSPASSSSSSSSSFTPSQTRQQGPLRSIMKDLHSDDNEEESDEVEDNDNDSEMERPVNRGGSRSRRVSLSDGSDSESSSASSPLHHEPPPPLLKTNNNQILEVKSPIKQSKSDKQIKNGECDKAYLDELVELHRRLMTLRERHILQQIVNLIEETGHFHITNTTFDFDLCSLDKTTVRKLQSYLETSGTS
PAX8 reporter – inhibitors of PAX8-driven TPO luciferase reporter, primary screen, RMG-I cells, single concentration | SteadyGlo, 24 h | inhibition, % at 12.6 µM | 360,000 tested, 1.2% active;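 active = mean replicate inhibition at least 60% with every replicate also reaching 60%; inconclusive = only one of the two criteria is met; inactive = mean below 60% and not all replicates reaching 60%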;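 also: luciferase light reporting Pax8 driven TPO promoter activity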
Alpha interfer – AlphaScreen signal interference counter-screen, dose response, artefact control, biochemical, cherry-picked samples, luminescence; AID 720494, 2013; AC50, µM (highest dose often 12 µM); shares compounds with AF4-AF9 inh; 530 tested, 45% active; cut-off not given, nearly all actives have AC50 up to about 14 µM
Each line names hits and unclear results; the compound was inactive in the other large screens (follow-up assays come after a bar, where shown); ! = a repeat was not active.

Cc1ccc2nc(-c3ccccn3)c(NC3CCCC3)n2c1	AF4-AF9 inh 32 | Alpha interfer inactive
CCN1[C@@H]2c3ccc(/C=C/c4ccccc4)c(=O)n3C[C@@H]2[C@@H](CO)[C@@H]1C(=O)N(C)C	none (no result: PGC1a acetyl inh)
COc1ccc(CN(C)C[C@@H]2Oc3ccc(NS(C)(=O)=O)cc3C(=O)N([C@H](C)CO)C[C@@H]2C)cc1	none
CC1=C/C(=C(\c2cc(C)c(O)c(Br)c2)c2ccccc2S(=O)(=O)O)C=C(Br)C1=O	AF4-AF9 inh 52 | Alpha interfer 8.9µM
CCc1nc2ccc(C(=O)NC3CCN(Cc4ccccc4)CC3)cn2c1N(C)Cc1ccc(N(C)C)cc1	AF4-AF9 inh 52 (no result: PGC1a acetyl inh) | Alpha interfer 8.5µM
CN(C)c1cccc2c(C=C(C#N)C#N)ccc(N(C)C)c12	AF4-AF9 inh 51 (no result: EWS-Fli inh) | Alpha interfer inactive
CCC(=O)Nc1ccc2c(c1)OC[C@@H](C)N(C(=O)C1CCC1)C[C@H](C)[C@H](OC)CN(C)C2=O	none
CCN(CC)c1ccc(C(=C2C=CC(=[N+](CC)CC)C=C2)c2ccc(N(CC)CC)cc2)cc1	PGC1a acetyl inh 83, AF4-AF9 inh 98, PAX8 reporter 113 (no result: GSIS activator) | Alpha interfer 0.26µM
CC[C@]12c3[nH]c4ccc(Cl)cc4c3CCN1C(=O)[C@@H](CC(=O)NC(C)(C)C)C[C@@H]2C(=O)N1CCN(C(=O)c2ccco2)CC1	none
Cn1ccc2c(N3CCCCC3)cc3c(c21)C1CCC3C1 (centres undefined)	AF4-AF9 inh 52 (no result: Xi reactivation) | Alpha interfer inactive
C(=C\c1ccc2ccccc2n1)/c1ccccc1	EWS-Fli inh 74, AF4-AF9 inh inconclusive (no result: PGC1a acetyl inh) | Alpha interfer inactive
c1ccc2c(Nc3ccc4c(c3)OCCO4)c3c(nc2c1)CCCC3	none (no result: PGC1a acetyl inh) | Alpha interfer inactive
Cn1cc(C(=O)N/N=C/c2c(O)ccc3ccccc23)ccc1=O	none | Alpha interfer inactive
O=C1CC(NS(=O)(=O)c2cccs2)CN1c1ccccc1 (centres undefined)	none
CCN(CC)CCOc1ccc(/C(=C(/Cl)c2ccccc2)c2ccccc2)cc1	AF4-AF9 inh 31! | Alpha interfer inactive
CCCC(=O)N1CC2(C1)CN(C(=O)CC1CC1)[C@H](CO)c1c2c2ccc(OC)cc2n1C	none (no result: PAX8 reporter)
COCC(=O)N1C[C@@H](C)[C@H](OC)CN(C)C(=O)c2ccc(NC(=O)c3ccc(F)cc3)cc2OC[C@@H]1C	none
COc1cccc(NC(=O)N(C)C[C@H]2OCc3ccccc3-c3ccccc3C(=O)N([C@@H](C)CO)C[C@@H]2C)c1	none (no result: PGC1a acetyl inh, EWS-Fli inh, AF4-AF9 inh, PAX8 reporter)
CCOc1ccc(C2CC(=O)c3c([nH]c(C(=O)OC)c3C)C2)cc1OC (centres undefined)	none (no result: Xi reactivation, GSIS activator, EWS-Fli inh, AF4-AF9 inh, PAX8 reporter)
O=C(N/N=C/c1c(O)ccc2ccccc12)c1ccc[n+](CCO)c1	AF4-AF9 inh 82 (no result: PGC1a acetyl inh) | Alpha interfer 0.61µM
CCN(CC)CCCNc1ccc2ncn3c4ccc(O)cc4c(=O)c1c23	none (no result: PGC1a acetyl inh, PAX8 reporter) | Alpha interfer inactive
Cc1nn2c(-c3ccncc3)ccnc2c1Cl	none
CC(C)(C)C1=CC(=Nc2ccccc2N)C=C(C(C)(C)C)C1=O	AF4-AF9 inh 73 | Alpha interfer 2.7µM
C[C@@H]1CN([C@@H](C)CO)C(=O)Cc2cc(NC(=O)Nc3ccccc3)ccc2O[C@H]1CN(C)CC1CCCCC1	none
C[C@@H]1CN(C)C(=O)c2cc(N(C)C)ccc2O[C@@H]1CN(C)S(C)(=O)=O	none (no result: PGC1a acetyl inh, EWS-Fli inh, AF4-AF9 inh, PAX8 reporter)
CCCCCc1cc(=O)oc2c(C(CCN3CCCC3)c3ccc(N(C)C)cc3)c(OC)cc(OC)c12 (centres undefined)	AF4-AF9 inh 57 (no result: PGC1a acetyl inh) | Alpha interfer 7µM
O=C(CC1CC1)N[C@@H]1CC[C@H](CCNS(=O)(=O)c2ccc(F)cc2)O[C@H]1CO	none
C[C@@H]1CN([C@@H](C)CO)C(=O)c2cc(NC(=O)c3ccccc3)ccc2O[C@@H](C)CCCCO[C@H]1CN(C)C(=O)Cc1ccccc1	none (no result: PAX8 reporter)
Cc1ccc2c(c1)c1c3n2CCCN(Cc2ccccc2)C3CCC1 (centres undefined)	AF4-AF9 inh 32 (no result: Xi reactivation, PAX8 reporter) | Alpha interfer inactive
